Source: ChEMBL document CHEMBL1156597, “Structure-activity relationship of kahalalide F synthetic analogues” (J Med Chem, 2008)

Columns and labels:
[1] = system: DU-145; experiment: Cytotoxicity against human DU145 cells after 48 hrs by SRB assay; assay type: functional, cell-based; settings: Homo sapiens, DU-145, 48 h; for CC50: read-out: LC50 (the source's name)
Procedure, shortened: (§1)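 Cells grown in RPMI 1640 with 10% FBS and penicillin/streptomycin at 37 °C and 5% CO₂, trypsinized, then seeded at 5 × 10³/well. After 18 h drug-free attachment, samples in DMSO/EtOH/PBS (0.5:0.5:99) were added for 48 h continuous exposure. Cells were fixed with cold TCA (1 h, 4 °C) and stained with SRB (10 min). Tris-solubilized stain read at 490 nm. Triplicate wells, mean ± SD; GI₅₀ derived.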

[2] = system: LNCaP; experiment: Cytotoxicity against human LNcaP cells after 48 hrs by SRB assay; assay type: functional; settings: for CC50: read-out: LC50 (the source's name); procedure, shortened: as §1
[3] = Cytotoxicity against human IGROV cells after 48 hrs by SRB assay; assay type: functional; settings: for CC50: read-out: LC50 (the source's name); procedure, shortened: as §1
[4] = Cytotoxicity against human IGROV-ET cells after 48 hrs by SRB assay; assay type: functional; settings: for CC50: read-out: LC50 (the source's name); procedure, shortened: as §1
[5] = system: SK-BR-3; experiment: Cytotoxicity against human SKBR3 cells after 48 hrs by SRB assay; assay type: functional; settings: SK-BR-3, 48 h; for CC50: read-out: LC50 (the source's name); procedure, shortened: as §1
[6] = system: SK-MEL-28; experiment: Cytotoxicity against human SK-MEL-28 cells after 48 hrs by SRB assay; assay type: functional, cell-based; settings: Homo sapiens, SK-MEL-28, 48 h; for CC50: read-out: LC50 (the source's name); procedure, shortened: as §1
[7] = system: A549; experiment: Cytotoxicity against human A549 cells after 48 hrs by SRB assay; assay type: functional, cell-based; settings: Homo sapiens, A549, 48 h; procedure, shortened: as §1
[8] = system: K562; experiment: Cytotoxicity against human K562 cells after 48 hrs by SRB assay; assay type: functional; settings: K562, 48 h; for CC50: read-out: LC50 (the source's name); procedure, shortened: as §1
[9] = system: PANC-1; experiment: Cytotoxicity against human PANC1 cells after 48 hrs by SRB assay; assay type: functional; settings: PANC-1, 48 h; for CC50: read-out: LC50 (the source's name); procedure, shortened: as §1
[10] = system: HT-29; experiment: Cytotoxicity against human HT29 cells after 48 hrs by SRB assay; assay type: functional, cell-based; settings: Homo sapiens, HT-29, 48 h; for CC50: read-out: LC50 (the source's name); procedure, shortened: as §1
[11] = system: LoVo; experiment: Cytotoxicity against human LoVo cells after 48 hrs by SRB assay; assay type: functional; settings: for CC50: read-out: LC50 (the source's name)
[12] = system: LoVo; experiment: Cytotoxicity against human doxorubicin resistant LoVo cells after 48 hrs by SRB assay; assay type: functional; settings: for CC50: read-out: LC50 (the source's name); procedure, shortened: as §1
[13] = system: HeLa; experiment: Cytotoxicity against human HeLa cells after 48 hrs by SRB assay; assay type: functional; settings: for CC50: read-out: LC50 (the source's name); procedure, shortened: as §1
[14] = Cytotoxicity against human HeLa-APL cells after 48 hrs by SRB assay; assay type: functional; procedure, shortened: as §1

C/C=C1\NC(=O)[C@H](Cc2ccccc2)NC(=O)[C@@H](C(C)C)NC(=O)[C@@H]([C@H](C)CC)NC(=O)[C@H](NC(=O)[C@H](NC(=O)[C@H](CCCNC(=O)C(F)(F)F)NC(=O)[C@H]2CCCN2C(=O)[C@H](NC(=O)[C@@H](NC(=O)[C@@H](NC(=O)[C@H](NC(=O)CC[C@@H](C)CC)C(C)C)[C@@H](C)OC(=O)C(F)(F)F)C(C)C)C(C)C)[C@H](C)CC)[C@H](C)OC(=O)[C@H](C(C)C)NC1=O
TGI [1]: 1170 nM
GI50 ([1]; read-out: GI50): 1460 nM
CC50 [1]: 931 nM
GI50 [2]: 1140 nM
TGI [2]: 1720 nM
CC50 [2]: 1330 nM
GI50 [3]: 397 nM
GI50 ([3]; read-out: GI50): 373 nM
CC50 [3]: 281 nM
GI50 [4]: 911 nM
GI50 ([4]; read-out: GI50): 770 nM
CC50 [4]: 2480 nM
TGI [5]: 322 nM
GI50 ([5]; read-out: GI50): 331 nM
CC50 [5]: 313 nM
CC50 [6]: 1140 nM
LC50 [7]: 1180 nM
TGI [7]: 1200 nM
GI50 ([7]; read-out: GI50): 1230 nM
CC50 [8]: 1710 nM
CC50 [9]: 1570 nM
GI50 [10]: 329 nM
TGI [10]: 355 nM
CC50 [10]: 381 nM
GI50 [11]: 276 nM
TGI [11]: 284 nM
CC50 [11]: 294 nM
GI50 [12]: 363 nM
TGI [12]: 396 nM
CC50 [12]: 1130 nM
GI50 [13]: 656 nM
TGI [13]: 597 nM
CC50 [13]: 543 nM
GI50 [14]: 849 nM
LC50 (concentration giving 50% net cell kill) [14]: 679 nM
TGI [14]: 778 nM

C/C=C1\NC(=O)[C@H](Cc2ccccc2)NC(=O)[C@@H](C(C)C)NC(=O)[C@@H]([C@H](C)CC)NC(=O)[C@H](NC(=O)[C@H](NC(=O)[C@H](CCCN)NC(=O)[C@H]2CCCN2C(=O)[C@H](NC(=O)[C@@H](NC(=O)[C@@H](NC(=O)[C@H](NC(=O)CC[C@@H](C)[C@H]2CC[C@H]3[C@@H]4CC[C@@H]5C[C@H](OC(=O)C(F)(F)F)CC[C@]5(C)[C@H]4CC[C@]23C)C(C)C)[C@@H](C)OC(=O)C(F)(F)F)C(C)C)C(C)C)[C@H](C)CC)[C@H](C)OC(=O)[C@H](C(C)C)NC1=O
GI50 [1]: 683 nM
GI50 ([1]; read-out: GI50): 698 nM
CC50 [1]: 663 nM
GI50 [2]: 729 nM
TGI [2]: 783 nM
CC50 [2]: 838 nM
GI50 [3]: 384 nM
GI50 ([3]; read-out: GI50): 405 nM
CC50 [3]: 317 nM
GI50 [4]: 700 nM
GI50 ([4]; read-out: GI50): 638 nM
CC50 [4]: 2030 nM
TGI [5]: 116 nM
GI50 ([5]; read-out: GI50): 78.4 nM
CC50 [5]: 185 nM
GI50 [6]: 158 nM
GI50 ([6]; read-out: GI50): 201 nM
CC50 [6]: 124 nM
GI50 [7]: 890 nM
LC50 [7]: 835 nM
GI50 ([7]; read-out: GI50): 946 nM
GI50 [8]: 1070 nM
TGI [8]: 857 nM
CC50 [8]: 1220 nM
GI50 [9]: 1660 nM
TGI [9]: 1370 nM
CC50 [9]: 1370 nM
GI50 [10]: 463 nM
TGI [10]: 479 nM
CC50 [10]: 921 nM
GI50 [11]: 285 nM
TGI [11]: 337 nM
CC50 [11]: 614 nM
GI50 [12]: 336 nM
TGI [12]: 381 nM
CC50 [12]: 2110 nM
CC50 [13]: 789 nM
LC50 (concentration giving 50% net cell kill) [14]: 710 nM

C/C=C1\NC(=O)[C@H](Cc2ccccc2)NC(=O)[C@@H](C(C)C)NC(=O)[C@@H]([C@H](C)CC)NC(=O)[C@H](NC(=O)[C@H](NC(=O)[C@H](CCCN)NC(=O)[C@H]2CCCN2C(=O)[C@H](NC(=O)[C@@H](NC(=O)[C@@H](NC(=O)[C@H](NC(=O)CCCCCC)C(C)C)[C@@H](C)O)C(C)C)C(C)C)[C@H](C)CC)[C@H](C)OC(=O)[C@H](C(C)C)NC1=O
GI50 [1]: 880 nM
GI50 ([1]; read-out: GI50): 848 nM
CC50 [1]: 895 nM
GI50 [2]: 1090 nM
TGI [2]: 863 nM
CC50 [2]: 861 nM
GI50 [3]: 404 nM
GI50 ([3]; read-out: GI50): 354 nM
CC50 [3]: 421 nM
GI50 [4]: 304 nM
GI50 ([4]; read-out: GI50): 289 nM
CC50 [4]: 394 nM
GI50 [5]: 36.3 nM
GI50 ([5]; read-out: GI50): 227 nM
CC50 [5]: 363 nM
GI50 [6]: 915 nM
GI50 ([6]; read-out: GI50): 808 nM
CC50 [6]: 991 nM
LC50 [7]: 1150 nM
TGI [7]: 1160 nM
GI50 ([7]; read-out: GI50): 1180 nM
GI50 [8]: 2740 nM
TGI [8]: 2970 nM
CC50 [8]: 1990 nM
GI50 [9]: 2360 nM
TGI [9]: 3780 nM
CC50 [9]: 2720 nM
GI50 [10]: 499 nM
TGI [10]: 583 nM
CC50 [10]: 1070 nM
GI50 [11]: 320 nM
TGI [11]: 324 nM
CC50 [11]: 326 nM
GI50 [12]: 264 nM
TGI [12]: 244 nM
CC50 [12]: 175 nM
GI50 [13]: 965 nM
TGI [13]: 882 nM
CC50 [13]: 806 nM
GI50 [14]: 781 nM
LC50 (concentration giving 50% net cell kill) [14]: 864 nM
TGI [14]: 822 nM
